From PubChem
A selection: hits, their analogues and other compounds. The true share with any hit is near 1.8%.
NR2E3 ag-1: NR2E3 agonists in two-hybrid cells, primary screen, cell-based, luminescence, CHO-S, Gal4-NCOR/VP16-NR2E3 | Photoreceptor-specific nuclear receptor (Homo sapiens), Q9Y5X4 | luciferase | inhibition of corepressor binding, % at 3.98 µM | 360,000 compounds, 0.35% hits | AID 602229, 2012;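 active = inhibition above the mean of all tested compounds plus 3 SD, cut at about 70% in these data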;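 also: higher means lower luciferase signal from less NR2E3 corepressor binding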
PG9 binder: binders of HIV-1 gp120 antibody PG9, primary screen, biochemical, TR-FRET; 360,000 compounds, 0.43% hits; TR-FRET gp120-PG9 antibody binding; inhibition, % at 6.7 µM; in the data active = inhibition above about 8.5%
NR2E3 ag-2: inhibitors of NR2E3-RetCOR corepressor binding, primary screen, NR2E3 agonist project, biochemical, TR-FRET, GST-NR2E3, biotin-RetCOR. Photoreceptor-specific nuclear receptor (Homo sapiens), Q9Y5X4. 1536-well. inhibition of corepressor binding, % at 4.78 µM. 320,000 compounds, 0.12% hits;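 active = percent inhibition above the cutoff of mean plus 3 SD of all tested compounds, set per screening campaign, cut at about 20% in these data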
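system = GST-tagged NR2E3 plus biotinylated RetCOR corepressor | input = 1.35 nM GST-NR2E3 | also added = 7 nM biotin-RetCOR | schedule = 5 h incubation at 4 °C | measured by = TR-FRET with europium anti-GST and streptavidin-D2, 340 nm excitation | read-out = percent loss of FRET ratio relative to control wells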
GalR3 antag: GalR3 antagonists in HEK293 cells, primary screen, cell-based, fluorescence readout; Galanin receptor type 3 (Homo sapiens), O60755; inhibition, % at 3 µM; AID 651719, 2012; HEK293 GalR3-CNG cAMP membrane potential fluorescence; galR3 body fused to GalR1 C-terminus; 360,000 compounds, 0.44% hits;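 active = inhibition above the screen-wide average plus 3 SD, cut at about 13% in these data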;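 also: forskolin and galanin both at EC90 stimulate the cells; cAMP rise reported by CNG channel membrane potential dye signal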
Rev-erbA mod: modulators of Rev-erb alpha DNA binding, primary screen, biochemical, FITC-DNA, fluorescence polarization, uHTS; activity, % at 10 µM; 370,000 compounds, 0.79% hits; Nuclear receptor subfamily 1 group D member 1 (Homo sapiens), P20393; Rev-erbα–FITC-DNA binding, 90 min;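 active = activity above about 14%, limit read from the data; passing the limit was not always enough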
Target sequence (P20393 whole entry, looked up): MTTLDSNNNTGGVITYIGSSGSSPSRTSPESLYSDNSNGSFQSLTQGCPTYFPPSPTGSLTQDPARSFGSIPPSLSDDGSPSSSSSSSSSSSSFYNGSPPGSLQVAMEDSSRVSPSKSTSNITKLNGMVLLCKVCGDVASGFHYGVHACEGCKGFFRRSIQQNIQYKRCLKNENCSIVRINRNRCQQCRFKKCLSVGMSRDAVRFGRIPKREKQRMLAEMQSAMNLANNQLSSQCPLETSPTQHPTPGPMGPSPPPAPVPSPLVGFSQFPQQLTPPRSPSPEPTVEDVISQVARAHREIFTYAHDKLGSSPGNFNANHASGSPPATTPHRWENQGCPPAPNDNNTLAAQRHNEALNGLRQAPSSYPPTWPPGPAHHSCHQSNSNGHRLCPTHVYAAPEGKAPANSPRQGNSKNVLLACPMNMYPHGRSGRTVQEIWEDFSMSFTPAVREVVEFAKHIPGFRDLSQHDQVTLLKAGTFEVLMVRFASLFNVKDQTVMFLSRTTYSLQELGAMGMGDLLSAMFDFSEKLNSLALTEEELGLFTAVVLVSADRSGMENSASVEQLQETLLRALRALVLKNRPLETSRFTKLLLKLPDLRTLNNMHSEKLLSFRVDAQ
NR1D1 mod conf: modulators of Rev-erb alpha DNA binding, confirmation, biochemical, FITC-DNA, fluorescence polarization, single point. shares compounds with Rev-erbA mod. 90 min. activation, % at 25 µM. 3,000 compounds, 61% hits;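 active = activation at or above a set limit, or at least 3 SD above the negative control mean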
RORg DNA counter: modulation of RORgamma DNA binding, dose response, counter-screen for Rev-erb alpha modulator project, biochemical, fluorescence polarization, FITC-DNA; purified RORgamma protein-FITC-DNA binding; shares compounds with Rev-erbA mod; AID 1259320, 2017; IC50, µM; 910 compounds, 8% hits;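 active = Compounds whose fitted half-maximal concentration for disrupting protein-DNA binding is below 10 micromolar; the record names Rev-erb in its text, so the target is in doubt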
Numbers stand for hits.

Results for NS(=O)(=O)c1ccc(CNC(=O)c2cc(-c3ccccn3)nc3ccc(Cl)cc23)cc1 ?
NR2E3 ag-1: inactive; PG9 binder: inactive; NR2E3 ag-2: inactive; GalR3 antag: inactive; Rev-erbA mod: 23.2; NR1D1 mod conf: 18.7

What do the screens show for `CCn1c(=O)c(C(=O)NNC(=O)Cc2ccccc2)c(O)c2ccccc21`?
NR2E3 ag-1: inactive; PG9 binder: inactive; NR2E3 ag-2: inactive; GalR3 antag: inactive; Rev-erbA mod: 32.8; NR1D1 mod conf: inactive

Results for CC(=O)NS(=O)(=O)c1ccc(Nc2ccc([N+](=O)[O-])c3nonc23)cc1 ?
NR2E3 ag-1: inactive; PG9 binder: inactive; NR2E3 ag-2: inactive; GalR3 antag: inactive; Rev-erbA mod: 26.1; NR1D1 mod conf: 20.9

How did Cn1nc(CC(=O)Nc2ccc3c(c2)CCC3)c2ccccc2c1=O do in these assays?
NR2E3 ag-1: inactive; PG9 binder: inactive; GalR3 antag: inactive; Rev-erbA mod: 20; NR1D1 mod conf: 17

What do the screens show for `O=C(Nc1ccc(Oc2ccccc2)cc1)C1CCN(c2nnc(-n3cccc3)s2)CC1`?
Rev-erbA mod: inactive

What do the screens show for `Cc1cc(C)c2nc(C(F)(F)F)c(C#N)c(N)c2c1`?
NR2E3 ag-1: inactive; PG9 binder: inactive; NR2E3 ag-2: inactive; GalR3 antag: inactive; Rev-erbA mod: inactive

What do the screens show for `FC(F)(F)c1ccc(N2CCN(c3ncnc4c3nnn4Cc3ccccc3)CC2)nc1`?
NR2E3 ag-1: inactive; PG9 binder: inactive; NR2E3 ag-2: inactive; GalR3 antag: inactive; Rev-erbA mod: 20.8; NR1D1 mod conf: inactive

Results for Cc1nc2ccccn2c1C(O)(c1ccccc1)c1ccccc1 ?
Rev-erbA mod: inactive

What do the screens show for `CCOC(=O)[C@@]12CN(C(=O)OC(C)(C)C)CC=C1N(Cc1ccc(OC)cc1)C(=O)[C@H]2CC(=O)NCC1CCCCC1`?
Rev-erbA mod: inactive

How did CC(C)(C)OC(=O)NCc1cc(F)ccc1/C=C/S(=O)(=O)NC1CCCC1 do in these assays?
Rev-erbA mod: inactive

How did Cc1nc(SCC(=O)NCc2ccco2)c2c(C)c(C)sc2n1 do in these assays?
NR2E3 ag-1: inactive; PG9 binder: inactive; NR2E3 ag-2: inactive; GalR3 antag: inactive; Rev-erbA mod: inactive

What do the screens show for `C#CCOCCOCCOCCNc1nc(N2CCOCC2)nc(N2CCN(C(=O)[C@H](CCC(=O)O)n3cc(C(N)CO)nn3)CC2)n1` (stereo partly specified)?
Rev-erbA mod: inactive

Results for C[C@H]1CN(C(=O)OC(C)(C)C)CCN1c1ccc(N2CCS(=O)(=O)CC2)c(C#N)c1 ?
PG9 binder: inactive; GalR3 antag: inactive; Rev-erbA mod: inactive

What do the screens show for `Cc1ccc(C(=O)Nc2ccc(CC(=O)O)cc2)o1`?
NR2E3 ag-1: inactive; PG9 binder: inactive; NR2E3 ag-2: inactive; GalR3 antag: inactive; Rev-erbA mod: inactive

What do the screens show for `CCOC(=O)c1c(C)n(-c2ccc(C)cc2)c2c(C(C(C)=O)C(=O)O)c(Br)c(O)c(O)c12` (stereo unspecified)?
NR2E3 ag-1: inactive; PG9 binder: inactive; NR2E3 ag-2: inactive; GalR3 antag: inactive; Rev-erbA mod: inactive

Results for CCOc1ccc2[nH]c3c(=O)n(CCC4=CCCCC4)cnc3c2c1 ?
NR2E3 ag-1: inactive; PG9 binder: inactive; NR2E3 ag-2: inactive; GalR3 antag: inactive; Rev-erbA mod: 19.4; NR1D1 mod conf: inactive

What do the screens show for `CCOC(=O)CSc1nc(-c2ccccn2)ncc1OC`?
NR2E3 ag-1: inactive; PG9 binder: inactive; NR2E3 ag-2: inactive; GalR3 antag: inactive; Rev-erbA mod: inactive

How did FC(F)(F)c1cc(-c2cccs2)nc2cc(-c3ccccc3)nn12 do in these assays?
NR2E3 ag-1: inactive; PG9 binder: inactive; NR2E3 ag-2: inactive; GalR3 antag: inactive; Rev-erbA mod: 33; NR1D1 mod conf: inactive

Results for O=C(OCCN1C(=O)c2cccc3c(N4CCOCC4)ccc(c23)C1=O)c1ccc(Cl)cc1 ?
NR2E3 ag-1: inactive; PG9 binder: inactive; NR2E3 ag-2: inactive; GalR3 antag: inactive; Rev-erbA mod: 78.8; NR1D1 mod conf: 118.8; RORg DNA counter: inactive

What do the screens show for `CCCCCCSc1ccc(-c2nc3ccc(Cl)cn3c2NC2CCCCC2)cc1`?
NR2E3 ag-1: inactive; PG9 binder: inactive; GalR3 antag: inactive; Rev-erbA mod: 22.8; NR1D1 mod conf: 22.4

Results for CC(C)Nc1nc(-c2cccnc2)nc(-c2ccccc2)c1C#N ?
NR2E3 ag-1: inactive; PG9 binder: inactive; NR2E3 ag-2: inactive; GalR3 antag: inactive; Rev-erbA mod: 23; NR1D1 mod conf: inactive

How did Cc1oc2cc3oc(=O)c4c(c3cc2c1C)CCC4 do in these assays?
NR2E3 ag-1: inactive; PG9 binder: inactive; NR2E3 ag-2: inactive; GalR3 antag: inactive; Rev-erbA mod: 49; NR1D1 mod conf: 44; RORg DNA counter: inactive

How did CC1(C)Cc2c(sc3c2c(N)nc(=S)n3Cc2ccc(Br)cc2)CO1 do in these assays?
NR2E3 ag-1: inactive; PG9 binder: inactive; NR2E3 ag-2: inactive; GalR3 antag: inactive; Rev-erbA mod: 135.4; NR1D1 mod conf: 94.9; RORg DNA counter: inactive

Results for COC(=O)C1=C(C)N(Cc2ccccc2C(F)(F)F)C(=NCc2ccc(C(F)(F)F)cc2)NC1c1cccc(Cl)c1 (stereo unspecified) ?
PG9 binder: inactive; GalR3 antag: inactive; Rev-erbA mod: inactive

What do the screens show for `C[C@H]1CCCN1c1ccc2c(c1)O[C@H]1CCN(C1)S2(=O)=O`?
Rev-erbA mod: inactive

How did COc1cc(N2N=C(c3ccccc3)CC2c2ccccc2)c(C=O)cc1C=O (stereo unspecified) do in these assays?
NR2E3 ag-1: inactive; PG9 binder: inactive; NR2E3 ag-2: inactive; GalR3 antag: inactive; Rev-erbA mod: 107.0; NR1D1 mod conf: 74.9; RORg DNA counter: inactive

Results for Cc1cc(C)nc(NS(=O)(=O)c2ccc(N/C=C\C(=O)c3ccc(Cl)cc3)cc2)n1 ?
NR2E3 ag-1: inactive; PG9 binder: inactive; NR2E3 ag-2: inactive; GalR3 antag: inactive; Rev-erbA mod: inactive

Results for COc1ccc(NC(=O)C2Cc3c(-c4ccncc4)ccnc3O2)cc1OC (stereo unspecified) ?
NR2E3 ag-1: inactive; PG9 binder: inactive; GalR3 antag: inactive; Rev-erbA mod: inactive

Results for CC(C)Nc1nc(-c2ccncc2)nc(-c2ccc(Cl)cc2)c1C#N ?
NR2E3 ag-1: inactive; PG9 binder: inactive; NR2E3 ag-2: inactive; GalR3 antag: inactive; Rev-erbA mod: 20; NR1D1 mod conf: inactive
